{"source": "PubChem BioAssay AID1800", "about": "(The Scripps Research Institute Molecular Screening Center, 2009)", "note": "Among all 290,000 compounds or so, about 1,600 (0.55%) were called active.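 Rule for the calls: active = inhibition above the mean of all tested compounds plus 3 SD, set per campaign (cut at about 35% in these data); inactive = the rest.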 Many of the other results were omitted from the sample, so actives are more common in it than they were."}
{"test_system": "Hepatitis C virus NS3 helicase", "assay": "inhibitors of HCV NS3 helicase, primary screen, biochemical, Cy5 molecular beacon fluorescence (AID 1800);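 note: 0% = DMSO wells and 100% = thioflavine S control wells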", "conditions": "NS3 helicase DNA unwinding, at 10.9 µM, active compounds read high", "outline": "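System: Hepatitis C virus NS3 helicase domain fragment enzyme | Reagent: Annealed dual-labelled DNA beacon duplex, ATP-started | Compound dosing: 10.9 µM single point, 0.8% DMSO | Incubation: 1 h reaction at 25 °C, ATP-initiated | Technique: Cy5 fluorescence | Evaluation: Percent inhibition from t60/t0 fluorescence ratio | Benchmarks: Low DMSO, high thioflavine S at 110 µM | Replication: Singlicate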"}
{"smiles": "COc1ccc(CN2C(=O)NC(=O)/C(=C\\c3ccc(OC)c(OC)c3OC)C2=O)cc1", "inhibition": "21.5% (inactive)"}
{"smiles": "COc1cc2nc(N3CCN(C(=O)[C@@H]4CCCO4)CC3)nc(N)c2cc1OC", "inhibition": "-0.76% (inactive)"}
{"smiles": "CC(C)n1c(=O)c(C=Nc2ccc(Br)cc2)c(O)n(Cc2ccco2)c1=O", "inhibition": "45.5% (active)"}
{"smiles": "Cc1ccc(C2CN(C)CC2C(=O)c2ccc(F)cc2)cc1", "note": "(stereo not given)", "inhibition": "-2.19% (inactive)"}
{"smiles": "CC(C)(C)c1ccc(CN2C(=O)CN=C(c3ccccc3)c3ccccc32)cc1", "inhibition": "14.7% (inactive)"}
{"smiles": "CN(C)CCN(CC1CCCN(Cc2ccccc2F)C1)C(=O)Cc1ccc(F)c(F)c1", "note": "(stereo not given)", "inhibition": "-18.8% (inactive)"}
{"smiles": "Cc1cc(C)cc(NC(=S)NC2CC3CCCC(C2)N3Cc2cccs2)c1", "note": "(stereo not given)", "inhibition": "-48.3% (inactive)"}
{"smiles": "O=C(CN1CCCC1=O)NCCc1ccccc1", "inhibition": "0.89% (inactive)"}
{"smiles": "Cc1ccc(S(=O)(=O)N(C)c2ccc(C(=O)NCC3(N(C)C)CCCCC3)cc2)cc1", "inhibition": "-37.1% (inactive)"}
{"smiles": "CC1(C)Cc2c(C#N)c(N3CCNCC3)nc(-c3ccco3)c2CS1", "inhibition": "-44.9% (inactive)"}
{"smiles": "COc1ccc(N2C(=O)/C(=C/c3ccco3)C(=O)NC2=S)cc1", "inhibition": "58.9% (active)"}
{"smiles": "COc1cccc(N2C(=O)NC(=O)/C(=C\\c3cn(C)c4ccccc34)C2=O)c1", "inhibition": "-1.98% (inactive)"}
{"smiles": "CCN(CC)C(=O)Oc1ccc(NC(=O)N2CCOCC2)cc1", "inhibition": "4.52% (inactive)"}
{"smiles": "O=C1CC(=O)N(Cc2ccccc2)C(=O)N1CCCCCCN1C(=O)CC(=O)N(Cc2ccccc2)C1=O", "inhibition": "41.5% (active)"}
{"smiles": "CN(C)CCCN=Cc1c(O)n(Cc2ccco2)c(=O)[nH]c1=O", "inhibition": "16.9% (inactive)"}
